Legend:
MOLT-4 = test: cells; format: cell-based; details: Homo sapiens, MOLT-4, 72 h
RXF 393 = test: cells; format: cell-based; details: Homo sapiens, RXF 393, 72 h
MALME-3M = test: cells; format: cell-based; details: Homo sapiens, 72 h
Mutu = test: cells; format: cell-based; details: Homo sapiens, 72 h
LOX IMVI = test: cells; format: cell-based; details: Homo sapiens, 72 h
Panc1 = test: cells; format: cell-based; details: Homo sapiens, PANC-1, 72 h
A498 = test: cells; format: cell-based; details: Homo sapiens, A498, 72 h
SF-295 = test: cells; format: cell-based; details: Homo sapiens, SF-295, 72 h
CCRF-CEM = test: cells; format: cell-based; details: Homo sapiens, 72 h
FG = test: cells; format: cell-based; details: Homo sapiens, 72 h
UO-31 = test: cells; format: cell-based; details: Homo sapiens, UO-31, 72 h
HCT-116 = test: cells; format: cell-based; details: Homo sapiens, HCT-116, 72 h
OVCAR-8 = test: cells; format: cell-based; details: Homo sapiens, OVCAR-8, 72 h
Rael = test: cells; format: cell-based; details: Homo sapiens, 72 h
MCF7 = test: cells; format: cell-based; details: Homo sapiens, MCF7, 72 h
NCI-H322M = test: cells; format: cell-based; details: Homo sapiens, 72 h
EKVX = test: cells; format: cell-based; details: Homo sapiens, 72 h
HCT-15 = test: cells; format: cell-based; details: Homo sapiens, HCT-15, 72 h
BxPC3 = test: cells; format: cell-based; details: Homo sapiens, BXPC-3, 72 h
OVCAR-5 = test: cells; format: cell-based; details: Homo sapiens, OVCAR-5, 72 h
ACHN = test: cells; format: cell-based; details: Homo sapiens, 72 h
H9 = test: cells; format: cell-based; details: Homo sapiens, H9, 72 h
SW-620 = test: cells; format: cell-based; details: Homo sapiens, SW-620, 72 h
SK-OV-3 = test: cells; format: cell-based; details: Homo sapiens, SK-OV-3, 72 h
NCI/ADR-RES = test: cells; format: cell-based; details: Homo sapiens, 72 h
TK-10 = test: cells; format: cell-based; details: Homo sapiens, TK-10, 72 h
RPMI-8226 = test: cells; format: cell-based; details: Homo sapiens, RPMI-8226, 72 h
NCI-H226 = test: cells; format: cell-based; details: Homo sapiens, NCI-H226, 72 h
OVCAR-3 = test: cells; format: cell-based; details: Homo sapiens, OVCAR-3, 72 h
SF-268 = test: cells; format: cell-based; details: Homo sapiens, SF-268, 72 h
[1] = Mouse pharmacokinetics study; format: in vivo
Procedure, shortened: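 Plasma concentration–time profiles were obtained after each route. Absolute oral bioavailability was calculated from the IV and oral data.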

HS 578T = test: cells; format: cell-based; details: Homo sapiens, 72 h
KM12 = test: cells; format: cell-based; details: Homo sapiens, KM12, 72 h
UACC-257 = test: cells; format: cell-based; details: Homo sapiens, UACC-257, 72 h
SK-MEL-5 = test: cells; format: cell-based; details: Homo sapiens, SK-MEL-5, 72 h
[2] = test system: H9-derived xenografted tumors; test: H9 xenograft T-cell lymphoma model in NSG mice; format: in vivo, mouse; details: oral gavage daily 14 days, BBM 50 mg/kg, PA4 5-15 mg/kg per day
Procedure, shortened: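 Female 8-week-old NSG mice received 5×10^6 H9 cells in PBS subcutaneously in the right flank. At a tumour volume of ~30 mm³ (day 16), mice were randomised into 5 groups (n = 5 each): PBS 100 μL, or test compound in PBS, given daily by oral gavage for 14 days. Body weight and tumours were measured 3 times weekly. Mice were euthanised on day 30.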

PC-3 = test: cells; format: cell-based; details: Homo sapiens, PC-3, 72 h
HL-60(TB) = test: cells; format: cell-based; details: Homo sapiens, HL-60, 72 h
SK-MEL-28 = test: cells; format: cell-based; details: Homo sapiens, SK-MEL-28, 72 h
MDA-MB-435 = test: cells; format: cell-based; details: Homo sapiens, MDA-MB-435, 72 h
HCC-2998 = test: cells; format: cell-based; details: Homo sapiens, HCC 2998, 72 h
371-kinase panel = test: Kinome screening, HotSpot assay platform; format: biochemical; details: 10 μM, panel of 371 kinases
Procedure, shortened: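 The HotSpot platform was run against a 371-kinase panel with test compounds at 1 µM and 10 µM. A hit was a kinase whose activity was inhibited by ≥50%.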

NCI-H522 = test: cells; format: cell-based; details: Homo sapiens, NCI-H522, 72 h
U251 = test: cells; format: cell-based; details: Homo sapiens, U-251, 72 h
JB6 = test: cells; format: cell-based; details: Homo sapiens, JB6, 72 h
OVCAR-4 = test: cells; format: cell-based; details: Homo sapiens, OVCAR-4, 72 h
NCI-H23 = test: cells; format: cell-based; details: Homo sapiens, NCI-H23, 72 h
M14 = test: cells; format: cell-based; details: Homo sapiens, M14, 72 h
SR = test: cells; format: cell-based; details: Homo sapiens, 72 h
CAKI-1 = test: cells; format: cell-based; details: Homo sapiens, CAKI-1, 72 h
CAMKIIγ [3] = molecular target: T1, CAMKIIγ (Homo sapiens, UniProt Q13555); test: nano-DSF assay with purified CAMKIIγ protein; format: binding; details: in words
Target sequence in this assay (Q13555 14-272 limits assumed): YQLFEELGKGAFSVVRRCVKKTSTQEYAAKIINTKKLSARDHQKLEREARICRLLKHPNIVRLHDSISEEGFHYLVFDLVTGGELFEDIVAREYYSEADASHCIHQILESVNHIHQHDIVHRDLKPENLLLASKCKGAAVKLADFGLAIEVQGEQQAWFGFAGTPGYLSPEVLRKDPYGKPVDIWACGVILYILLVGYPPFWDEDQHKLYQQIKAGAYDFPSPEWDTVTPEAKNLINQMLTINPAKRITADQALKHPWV

SF-539 = test: cells; format: cell-based; details: Homo sapiens, SF-539, 72 h
UACC-62 = test: cells; format: cell-based; details: Homo sapiens, UACC-62, 72 h
MDA-MB-231/ATCC = test: cells; format: cell-based; details: Homo sapiens, MDA-MB-231, 72 h
BT-549 = test: cells; format: cell-based; details: Homo sapiens, BT-549, 72 h
DU-145 = test: cells; format: cell-based; details: Homo sapiens, DU-145, 72 h
Namalwa = test: cells; format: cell-based; details: Homo sapiens, 72 h
HT29 = test: cells; format: cell-based; details: Homo sapiens, HT-29, 72 h
CAMKIIγ [4] = molecular target: T1, CAMKIIγ; test: Cellular thermal shift assay; format: cell-based; details: H9 cells, 5 μM, 1 hour; vs DMSO
Target sequence in this assay (Q13555 whole entry): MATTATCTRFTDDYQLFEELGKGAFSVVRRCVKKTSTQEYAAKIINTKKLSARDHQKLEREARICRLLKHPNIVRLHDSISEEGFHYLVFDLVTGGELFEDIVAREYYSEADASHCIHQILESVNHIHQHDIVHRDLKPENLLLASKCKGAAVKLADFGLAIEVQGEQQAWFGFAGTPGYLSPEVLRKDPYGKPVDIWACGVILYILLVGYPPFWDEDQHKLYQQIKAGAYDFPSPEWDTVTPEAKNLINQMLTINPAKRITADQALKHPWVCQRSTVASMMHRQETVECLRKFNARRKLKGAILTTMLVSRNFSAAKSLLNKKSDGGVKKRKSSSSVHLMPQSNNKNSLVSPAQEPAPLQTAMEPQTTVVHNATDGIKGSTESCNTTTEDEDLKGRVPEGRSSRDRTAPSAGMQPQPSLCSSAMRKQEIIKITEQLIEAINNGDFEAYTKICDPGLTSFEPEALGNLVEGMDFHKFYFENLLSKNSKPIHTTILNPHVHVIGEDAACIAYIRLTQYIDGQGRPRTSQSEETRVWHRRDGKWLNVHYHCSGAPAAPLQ

NCI-H460 = test: cells; format: cell-based; details: Homo sapiens, NCI-H460, 72 h
DHL6 = test: cells; format: cell-based; details: Homo sapiens, 72 h
HOP-92 = test: cells; format: cell-based; details: Homo sapiens, HOP-92, 72 h
T-47D = test: cells; format: cell-based; details: Homo sapiens, T47D, 72 h
K-562 = test: cells; format: cell-based; details: Homo sapiens, K562, 72 h
786-0 = test: cells; format: cell-based; details: Homo sapiens, 786-0, 72 h
COLO 205 = test: cells; format: cell-based; details: Homo sapiens, COLO 205, 72 h
SNB-75 = test: cells; format: cell-based; details: Homo sapiens, SNB-75, 72 h
HOP-62 = test: cells; format: cell-based; details: Homo sapiens, HOP-62, 72 h
SNB-19 = test: cells; format: cell-based; details: Homo sapiens, SNB-19, 72 h
MDA-MB-468 = test: cells; format: cell-based; details: Homo sapiens, MDA-MB-468, 72 h
SN12C = test: cells; format: cell-based; details: Homo sapiens, 72 h
A549/ATCC = test: cells; format: cell-based; details: Homo sapiens, A549, 72 h
CaPan2 = test: cells; format: cell-based; details: Homo sapiens, Capan-2, 72 h
SK-MEL-2 = test: cells; format: cell-based; details: Homo sapiens, SK-MEL-2, 72 h

COc1cc2c3cc1Oc1c(OC)c(OC)cc4c1[C@@H](Cc1ccc(O)c(c1)Oc1ccc(cc1)C[C@@H]3N(C)CC2)N(C)CC4 [BBM, berbamine]
IC50 (MOLT-4): 10.7 µM
IC50 (RXF 393): 16.9 µM
IC50 (MALME-3M): 9.82 µM
IC50 (Mutu): 4.64 µM
IC50 (LOX IMVI): 23 µM
IC50 (Panc1): 24.8 µM
IC50 (A498): 6.97 µM
IC50 (SF-295): 13.3 µM
IC50 (CCRF-CEM): 11.4 µM
IC50 (FG): 32.6 µM
IC50 (UO-31): 9.61 µM
IC50 (HCT-116): 10.2 µM
IC50 (OVCAR-8): 14.6 µM
IC50 (Rael): 5.87 µM
IC50 (MCF7): 9.93 µM
IC50 (NCI-H322M): 20 µM
IC50 (EKVX): 6.38 µM
IC50 (HCT-15): 11 µM
IC50 (BxPC3): 31.9 µM
IC50 (OVCAR-5): 9.88 µM
IC50 (ACHN): 20.8 µM
IC50 (H9): 4.67 µM
IC50 (SW-620): 12.4 µM
IC50 (SK-OV-3): 13.4 µM
IC50 (NCI/ADR-RES): 24.8 µM
IC50 (TK-10): 35.8 µM
IC50 (RPMI-8226): 7.83 µM
IC50 (NCI-H226): 34.6 µM
IC50 (OVCAR-3): 12.3 µM
IC50 (SF-268): 13.8 µM
time detected in blood after oral administration ([1]; male Institute of Cancer Research mice): 5 min
area under the curve ([1]; male Institute of Cancer Research mice, plasma): 8478 ± 1150
bioavailability ([1]; male, ICR (Institute of Cancer Research), mouse, plasma, po): 44.8%
IC50 (HS 578T): 12.4 µM
IC50 (KM12): 17.3 µM
IC50 (UACC-257): 6.5 µM
IC50 (SK-MEL-5): 9.9 µM
body weight [2]: did not reduce body weight
IC50 (PC-3): 7.94 µM
IC50 (HL-60(TB)): 5.98 µM
IC50 (SK-MEL-28): 15.4 µM
IC50 (MDA-MB-435): 13.5 µM
IC50 (HCC-2998): 5.61 µM
number of kinases whose activity was reduced by >50% (371-kinase panel): none
IC50 (NCI-H522): 21.3 µM
IC50 (U251): 10.7 µM
IC50 (JB6): 2.12 µM
IC50 (OVCAR-4): 15.1 µM
IC50 (NCI-H23): 14.9 µM
IC50 (M14): 13.1 µM
IC50 (SR): 5.14 µM
IC50 (CAKI-1): 14.2 µM
change of melting temperature of CAMKIIγ protein (CAMKIIγ [3]): did not significantly change the melting temperature
IC50 (SF-539): 5.25 µM
IC50 (UACC-62): 19.2 µM
IC50 (MDA-MB-231/ATCC): 14.2 µM
IC50 (BT-549): 8.64 µM
IC50 (DU-145): 27.7 µM
IC50 (Namalwa): 20.7 µM
IC50 (HT29): 6.56 µM
CAMKIIγ degradation temperature (CETSA) (CAMKIIγ [4]): did not shift the degradation temperature
IC50 (NCI-H460): 20.5 µM
IC50 (DHL6): 15.9 µM
IC50 (HOP-92): 12.7 µM
IC50 (T-47D): 15.7 µM
IC50 (K-562): 5.11 µM
IC50 (786-0): 8.48 µM
IC50 (COLO 205): 16 µM
IC50 (SNB-75): 17.6 µM
IC50 (HOP-62): 23.8 µM
IC50 (SNB-19): 16.2 µM
IC50 (MDA-MB-468): 10.4 µM
IC50 (SN12C): 41.8 µM
IC50 (A549/ATCC): 18.7 µM
IC50 (CaPan2): 59.1 µM
IC50 (SK-MEL-2): 16 µM

— article PMC10824694 (Blood Advances, 2023)
